Consider 24 compounds from ChEMBL document CHEMBL1125218, “Substituted 2-(aminomethyl)piperidines: a novel class of selective protein kinase C inhibitors” (J Med Chem, 1991).

In test [1] the target is cAMP-dependent protein kinase catalytic subunit alpha (Rattus norvegicus) (UniProt P27791). Description: (§1) Inhibition of cAMP-dependent kinase PKA(Protein kinase A) catalytic subunit at 100 uM. In outline:
(§2)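 PKA catalytic subunit at 4 ng/mL in 20 mM Tris with 10 μM histone, 100 μM dibutyryl-cAMP and 100 μM [³²P]ATP. Percent inhibition measured at 100 μM test compound.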

Test [2] concerns the target T1, Protein kinase C, PKC; classical (Rattus norvegicus, UniProt P05696+P68403+P63319). Description: Inhibition of PMA and [Ca2+] induced 32P incorporation into histones by partially purified rat brain Protein kinase C. In outline: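 Partially purified rat brain PKC activated by PMA, Ca²⁺ and phosphatidylserine. Read-out is inhibition of ³²P incorporation into histones. IC50 taken from concentration-inhibition curves run up to 100 μM inhibitor. Some values are extrapolated.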

The target of test [3] is T1, Protein kinase C, PKC; classical. The experiment in a line: In vitro inhibition of [32P] incorporation into histones by rat brain partially purified Protein kinase C in the presence of PMA, [Ca2+] and phosphatidylserine. In outline:
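Partially purified rat brain PKC activated by PMA, Ca²⁺ and phosphatidylserine. Read-out is inhibition of ³²P incorporation into histones. Some values are extrapolated.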

Test [4] concerns the target cAMP-dependent protein kinase catalytic subunit alpha (Rattus norvegicus) (UniProt P27791). Description: In vitro inhibition of cAMP-dependent kinase Protein kinase A isolated from rat brain by 100 uM. In outline: as §2
For test [5] the target is unchanged. The experiment in a line: Inhibition of cAMP-dependent kinase PKA (Protein kinase A) catalytic subunit at 100 uM. The method in brief: as §2
For test [6], the target named is cAMP-dependent protein kinase catalytic subunit alpha (Rattus norvegicus, UniProt P27791). The test is described as §1.
Test [7] concerns the target T2, Protein kinase C alpha type (Rattus norvegicus, UniProt P05696). The experiment in a line: Inhibition of [3H]-phorbol dibutyrate binding to Protein kinase C alpha.
Test [8] has as its target T2, Protein kinase C alpha type. Description: Effect of Phosphatidylserine on inhibition of Protein kinase C alpha.

In turn, `CCCCCCCCCCCCC(=O)N1CCCCC1CNC(=O)[C@@H](N)CC(C)C` (some centres not stated) came in with an inhibition in test [1] of 0%. The IC50 in test [2] came out at 154 µM. As to `CCCCCCCCCCCCC(=O)N1CCCCC1CNC(=O)[C@H](N)CCCCN` (some centres not stated), the IC50 in test [3] worked out at 34 µM. The compound also returned an inhibition in test [4] of 0%. `CCCCCCCCCCCC(=O)N1CCCCC1CNC(=O)[C@@H](N)CCCCN` (some centres not stated): the half-maximal inhibitory concentration (IC50) in test [3] is 102 µM. The same compound returned an inhibition in test [4] of 0%. On to `CCCCCCCCCCCCCCCC(=O)N1CCCCC1CNC(=O)[C@@H](N)CCCCN` (some centres not stated), for which the IC50 in test [3] turned out to be 45 µM. Besides, in test [4], the inhibition is 0%. As for `CCCCCCCCCCCCCC(=O)N1CCCCC1CN` (configuration not stated), the inhibition in test [5] was 46%. This compound also registered an IC50 in test [2] of 36 µM. As for `CCCCCCCCCCC(=O)N1CCCCC1CNC(=O)[C@@H](N)CCCCN` (some centres not stated), the IC50 in test [3] is 299 µM. The compound further showed an inhibition in test [4] of 0%. Compound `CCCCCCC(=O)N1CCCCC1CNC(=O)[C@@H](N)CCCCN` (some centres not stated) displayed an inhibition in test [4] of 0%. Regarding `CCCCCCCCCCCCC(=O)N1CCCCC1CNC(=O)[C@@H](N)CCC(=O)OCc1ccccc1` (some centres not stated), the IC50 in test [3] came to 92 µM. Besides, the inhibition in test [4] was found to be 0%. `CCCCCCCCCCCCC(=O)N1CCCCC1CNC(=O)[C@@H](N)Cc1ncc[nH]1` (some centres not stated): in test [3], the IC50 stood at 60 µM. The compound also showed an inhibition in test [4] of 0%.

Take `CCCCCCCCCCCCCCCCCC(=O)N1CCCCC1CNC(=O)[C@@H](N)CCCCN` (some centres not stated): in test [3], the IC50 came to 36 µM. The same compound yielded an inhibition in test [4] of 38%. In test [4], `CCCCCCCCCCCCC(=O)N1CCCCC1CNC(=O)[C@@H](N)CCC(=O)O` (some centres not stated) came in with an inhibition of 0%. Turning to `CCCCCCCCCCCCC(=O)N1CCCCC1CNC(=O)CN` (configuration not stated), the IC50 in test [3] was determined as 51 µM. Also, the inhibition in test [4] was determined as 0%.

As to `CCCCCCCCCCCCCC(=O)N1CCCCC1CNC(=O)[C@@H](N)CCCCN` (some centres not stated), the IC50 in test [3] was 48 µM. Besides, the inhibition in test [4] came to 0%.

For `CCCCCCCCCCCCCCCCC(=O)N1CCCCC1CNC(=O)[C@@H](N)CCCCN` (some centres not stated), the IC50 in test [3] is 46 µM. Further, the inhibition in test [4] worked out at 0%. Regarding `CCCCCCCCCCCCC(=O)N1CCCCC1CNC(=O)[C@@H](N)CCCN` (some centres not stated), the IC50 in test [3] was found to be 23 µM. For the same compound, in test [4], the inhibition stood at 0%.

On to `CCCCCCCCCCCCC(=O)N1CCCCC1CNC(=O)[C@@H](N)CO` (some centres not stated), for which the IC50 in test [3] was 45 µM. In test [4], this compound yielded an inhibition of 0%.

Consider `CCCCCCCCCCCCC(=O)N1CCCCC1CNC(=O)[C@@H](N)CCSC` (some centres not stated), for which the IC50 in test [3] came to 159 µM. The inhibition in test [4] stood at 0%. `CCCCCCCCCCCCC(=O)N1CCCCC1CNC(=O)[C@H](C)N` (some centres not stated): in test [3], the IC50 worked out at 52 µM. This compound also returned an inhibition in test [4] of 0%. As to `CCCCCCCCCCCCCCC(=O)N1CCCCC1CNC(=O)[C@@H](N)CCCCN` (some centres not stated), in test [1], the inhibition turned out to be 0%. Further, the IC50 in test [2] came to 38 µM. Regarding `CCCCCCCCCCCCC/C=C/[C@@H](O)[C@@H](N)CO` [SPHINGOSINE], the figures for the IC50 in test [3] and in test [6] were 57 µM and 98 µM, respectively. For `CCCCCCCCCCCCC(=O)N1CCCCC1CNC(=O)[C@@H](N)CCC(N)=O` (some centres not stated), the IC50 in test [3] was determined as 72 µM. This compound also returned an inhibition in test [4] of 0%. As to `CCCCCCCCCCCCC(=O)N1CCCCC1CNC(=O)[C@@H](N)CCCN=C(N)N` (some centres not stated), the IC50 in test [3] is 72 µM. The compound further showed an inhibition in test [4] of 0%. In the case of `CCCCCCCCCCCCC(=O)N1CCCCC1CNC(=O)[C@@H](N)CCCCN` (some centres not stated), the IC50 in test [7] worked out at 23 µM; in test [3], 20 µM. In test [8], this compound had a Ki of 12 µM. The compound also displayed an inhibition in test [4] of 0%. For `CCCCCCCCC(=O)N1CCCCC1CNC(=O)[C@@H](N)CCCCN` (some centres not stated), the inhibition in test [4] came out at 0%.
